# FID counter: compounds displacing fluorescent DNA intercalator, primary screen, artefact control for HCV NS3 helicase inhibitor project, biochemical, FID fluorescence; AID 1845, 2009; DNA fluorescent intercalator displacement; inhibition, % at 7.9 µM; 0.17% of 290,000 active; in the data active means inhibition above about 37%;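 further: 0% = vehicle and 100% = reference compound; higher means more ethidium bromide displaced from hairpin DNA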
# Tn6 DDE FP: inhibitors of Tn6 peptide binding to fibrin DD(E), primary screen, biochemical, fluorescence polarization, human fibrin, Tn6 probe; 0.21% of 370,000 active; Fibrin DD(E) TRITC-Tn6 fluorescence polarization displacement; Fibrinogen beta chain (Homo sapiens), P02675; inhibition, % at 8.3 µM;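 active means inhibition above a per-campaign cutoff: mean of compounds within control limits plus 3 SD, cut at about 15% in these data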;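 further: 0% = median of all compound wells on the plate and 100% = blocking peptide control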
# PLC-gamma1 inh: PLC-gamma1 enzyme inhibitors, primary screen, biochemical, fluorescence, purified enzyme | fluorogenic substrate | inhibition, % at 12.2 µM | AID 720700, 2013 | 0.84% of 370,000 active; in the data active means inhibition above about 9.5%
# Tn7 DDE FP: inhibitors of Tn7 peptide binding to fibrin DD(E), primary screen, biochemical, fluorescence polarization, human fibrin, Tn7 probe | inhibition, % at 8.3 µM | AID 720508, 2013 | Fibrinogen beta chain (Homo sapiens), P02675 | 0.13% of 370,000 active | FP displacement of FITC-Tn7 peptide from fibrin DD(E); 0% = median of compound wells per plate;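 active means inhibition above the mean of compounds falling within the control limits plus 3 SD of them, cut at about 14% in these data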;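 further: 0% = plate median of compound wells and 100% = 10 µM Aha-Tn7 peptide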
#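 system = human fibrin DD(E) protein | quantity = DD(E) 2 µM final | medium = Tris/NaCl/CaCl2 buffer, pH 7.8 | also added = labelled Tn7 tracer, 0.1 µM | compound dosing = single point at 8.3 µM | timing = compound with protein 10 min, then 3 h after probe, room temperature | signal = FP measurement | benchmarks = Aha-Tn7 high control | repeats = one replicate per compound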
# PLCb3 inh: human PLC-beta3 inhibitors, primary screen, biochemical, fluorescence; 1-phosphatidylinositol 4,5-bisphosphate phosphodiesterase beta-3 (Homo sapiens), Q01970; Purified PLC-beta3, fluorogenic substrate; inhibition, % at 12.2 µM; 0.18% of 370,000 active; AID 720704, 2013; in the data active means inhibition above about 11%;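 further: 0% = median of compound wells on plate and 100% = full blocker control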
# An asterisk follows results filed as active; i = inactive; . = not tested or not shown. A selection: hits, their analogues and other compounds. The true share with any hit is near 1.4%.
SMILES,FID counter,Tn6 DDE FP,PLC-gamma1 inh,Tn7 DDE FP,PLCb3 inh
CCOC(=O)CNc1nc(Oc2ccc(=O)n(C)n2)nc(N(CC)CC)n1,-14,-2,3,-5,1
O=C1c2ccccc2C(=O)N1CCCCN(C(=O)c1cc([N+](=O)[O-])cc([N+](=O)[O-])c1)c1ccc(Cl)cc1,0,-1,1,-5,2
CCCNC(=O)C(=O)Nc1ccc(N(C)C)cc1,-1,-4,11*,7,8
CC(NC(=O)c1ccc2c(=O)n3c(nc2c1)CCCCC3)c1ccccc1 (configuration not stated),.,5,-3,7,-8
Cc1ccccc1-c1nc(CS(=O)(=O)CC(=O)NCCCN2CC(C)CC(C)C2)c(C)o1 (configuration not stated),37*,-4,-1,-9,-13
Cc1nnc(SCCC#N)n(CCC#N)c1=O,-1,5,3,-2,2
OCC[C@@H]1C[C@@H](O)[C@H](O)[C@]2(CCCc3ccccc3O2)O1,-5,0,1,-4,2
O=C(c1ccco1)N1CCN=C1SCc1c(F)cccc1Cl,-10,1,0,5,-2
CCN(CC)CCn1c2ccccc2c2cnc(N)c(C#N)c21,50*,0,-119,6,-174
Nc1ccn([C@@H]2O[C@H](CO)[C@@H](O)[C@@H]2O)c(=O)n1,1,16*,1,15*,6
Cc1onc(-c2ccccc2Cl)c1C(=O)NNC(=O)c1ccc(F)cc1,-6,-2,0,2,-4
CN1CCN(CC(=O)Nc2cc(N(C)C)nc3ccccc23)CC1,73*,-3,-34,4,-53
COC(=O)[C@]12C=CCN1[C@@H](c1ccc(C(F)(F)F)cc1)c1c(c3ccccc3n1S(=O)(=O)c1ccc(C)cc1)C2,.,12,-77,10,-93
CCOc1cc(N2CCOCC2)c(OCC)cc1NC(=O)CN1CCc2ccccc2C1,-22,1,8,2,11*
O=C(NCc1ccccc1C(F)(F)F)C1CCC(=O)N(C2CCCCCC2)C1 (configuration not stated),-31,1,2,0,-6
C#CCOCCOCCOCCNc1nc(N2CCOCC2)nc(N2CCN(C(=O)[C@H](Cc3cc4ccccc4[nH]3)n3cc([C@@H](N)C(C)CC)nn3)CC2)n1 (some centres not stated),31,7,0,-10,-2
CCOc1cccc2sc(N(CCCN(C)C)C(=O)c3ccc(S(=O)(=O)N(C)Cc4ccccc4)cc3)nc12,39*,-9,4,1,-3
CCN(CC)c1ccc2cc(NC(=O)CCC(=O)O)c(=O)oc2c1,-10,44*,i,10,i
COC(=O)[C@]12C[C@H](CC(=O)NCCCCc3ccccc3)C(=O)N(CCc3ccc(OC)c(OC)c3)C1=C[C@H](C1CCCC1)O[C@@H]2C,.,-3,-2,-6,-2
COc1cc(CNCCO)cc(Cl)c1OCc1ccc(Cl)cc1Cl,43*,3,3,1,0
C#CCOCCOCCOCCNc1nc(N2CCN(C(=O)[C@H](CCCCN)n3cc([C@@H](N)CC(C)C)nn3)CC2)nc(N2CCN(C(=O)[C@H](Cc3ccc(O)cc3)n3cc([C@@H](N)CC(C)C)nn3)CC2)n1,44*,.,.,.,.
COc1ccc(CCN2CCCC(CN(C)C(=O)c3ccoc3C)C2)cc1 (configuration not stated),-22,-2,-1,-5,-9
Cc1ccc(-c2nc(CS(=O)(=O)CC(=O)NCCCN(Cc3ccccc3)C(C)C)c(C)o2)cc1,37*,-3,5,3,-10
CCN(CC)CCNC(=O)c1ccc(NC(=O)c2ccc(COc3ccccc3)cc2)cc1,38*,-8,3,1,-7
CC(C)C(Cl)=NOC(=O)Nc1ccc(F)cc1,.,20*,0,-4,3
O=C(NCCN1CCOCC1)c1cccs1,-3,1,-2,1,1
N=c1c(C(=O)NCCN2CCOCC2)cc2c(=O)n3ccccc3nc2n1CCCN1CCOCC1,76*,6,-269,-8,-437
